Source: ChEMBL document CHEMBL1152757, “Stereoselective synthesis and biological evaluation of syn-1-amino-3-[18F]fluorocyclobutyl-1-carboxylic acid as a potential positron emission tomography brain tumor imaging agent” (Bioorg Med Chem, 2009)

How the values were obtained:
Liver [1] = test: Biodistribution in liver of rat 9L cells implanted Fischer rat at 15 to 30 uCi, iv after 60 mins by gamma-counter; format: ADME, organism-based; details: in vivo, 1 h
How it was run: (§1)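 Male Fischer 344 rats (125-175 g) implanted intracranially by stereotactic injection of 5 × 10^4 9L gliosarcoma cells. Used 10-12 days after implantation. Tracer given into the tail vein at 15-30 µCi in 0.1-0.3 mL sterile saline. Groups of 4 were sacrificed at 15, 30, 60 and 120 min. Tissues were weighed and gamma-counted against dose standards, and counts decay-corrected to %ID/g (mean ± SD). One-way ANOVA.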

Liver [2] = test: Biodistribution in liver of rat 9L cells implanted Fischer rat at 15 to 30 uCi, iv after 120 mins by gamma-counter; format: ADME, organism-based; details: in vivo, 2 h; how it was run: as §1
Pancreas [3] = test: Biodistribution in pancreas of rat 9L cells implanted Fischer rat at 15 to 30 uCi, iv after 15 mins by gamma-counter; format: ADME, organism-based; details: in vivo, 0.25 h; how it was run: as §1
Pancreas [4] = test: Biodistribution in pancreas of rat 9L cells implanted Fischer rat at 15 to 30 uCi, iv after 30 mins by gamma-counter; format: ADME, organism-based; details: in vivo, 0.5 h; how it was run: as §1
Pancreas [5] = test: Biodistribution in pancreas of rat 9L cells implanted Fischer rat at 15 to 30 uCi, iv after 60 mins by gamma-counter; format: ADME, organism-based; details: in vivo, 1 h; how it was run: as §1
Pancreas [6] = test: Biodistribution in pancreas of rat 9L cells implanted Fischer rat at 15 to 30 uCi, iv after 120 mins by gamma-counter; format: ADME, organism-based; details: in vivo, 2 h; how it was run: as §1
Spleen [7] = test: Biodistribution in spleen of rat 9L cells implanted Fischer rat at 15 to 30 uCi, iv after 15 mins by gamma-counter; format: ADME, organism-based; details: in vivo, 0.25 h; how it was run: as §1
Spleen [8] = test: Biodistribution in spleen of rat 9L cells implanted Fischer rat at 15 to 30 uCi, iv after 30 mins by gamma-counter; format: ADME, organism-based; details: in vivo, 0.5 h; how it was run: as §1
Spleen [9] = test: Biodistribution in spleen of rat 9L cells implanted Fischer rat at 15 to 30 uCi, iv after 60 mins by gamma-counter; format: ADME, organism-based; details: in vivo, 1 h; how it was run: as §1
Spleen [10] = test: Biodistribution in spleen of rat 9L cells implanted Fischer rat at 15 to 30 uCi, iv after 120 mins by gamma-counter; format: ADME, organism-based; details: in vivo, 2 h; how it was run: as §1
Kidney [11] = test: Biodistribution in kidney of rat 9L cells implanted Fischer rat at 15 to 30 uCi, iv after 15 mins by gamma-counter; format: ADME, organism-based; details: in vivo, 0.25 h; how it was run: as §1
Kidney [12] = test: Biodistribution in kidney of rat 9L cells implanted Fischer rat at 15 to 30 uCi, iv after 30 mins by gamma-counter; format: ADME, organism-based; details: in vivo, 0.5 h; how it was run: as §1
Kidney [13] = test: Biodistribution in kidney of rat 9L cells implanted Fischer rat at 15 to 30 uCi, iv after 60 mins by gamma-counter; format: ADME, organism-based; details: in vivo, 1 h; how it was run: as §1
Kidney [14] = test: Biodistribution in kidney of rat 9L cells implanted Fischer rat at 15 to 30 uCi, iv after 120 mins by gamma-counter; format: ADME, organism-based; details: in vivo, 2 h; how it was run: as §1
Muscle tissue [15] = test: Biodistribution in muscle of rat 9L cells implanted Fischer rat at 15 to 30 uCi, iv after 15 mins by gamma-counter; format: ADME, organism-based; details: in vivo, 0.25 h; how it was run: as §1
Muscle tissue [16] = test: Biodistribution in muscle of rat 9L cells implanted Fischer rat at 15 to 30 uCi, iv after 30 mins by gamma-counter; format: ADME, organism-based; details: in vivo, 0.5 h; how it was run: as §1
Muscle tissue [17] = test: Biodistribution in muscle of rat 9L cells implanted Fischer rat at 15 to 30 uCi, iv after 60 mins by gamma-counter; format: ADME, organism-based; details: in vivo, 1 h; how it was run: as §1
Muscle tissue [18] = test: Biodistribution in muscle of rat 9L cells implanted Fischer rat at 15 to 30 uCi, iv after 120 mins by gamma-counter; format: ADME, organism-based; details: in vivo, 2 h; how it was run: as §1
Brain [19] = test: Biodistribution in brain of rat 9L cells implanted Fischer rat at 15 to 30 uCi, iv after 15 mins by gamma-counter; format: ADME, organism-based; details: in vivo, 0.25 h; how it was run: as §1
Brain [20] = test: Biodistribution in brain of rat 9L cells implanted Fischer rat at 15 to 30 uCi, iv after 30 mins by gamma-counter; format: ADME, organism-based; details: in vivo, 0.5 h; how it was run: as §1
Brain [21] = test: Biodistribution in brain of rat 9L cells implanted Fischer rat at 15 to 30 uCi, iv after 60 mins by gamma-counter; format: ADME, organism-based; details: in vivo, 1 h; how it was run: as §1
Brain [22] = test: Biodistribution in brain of rat 9L cells implanted Fischer rat at 15 to 30 uCi, iv after 120 mins by gamma-counter; format: ADME, organism-based; details: in vivo, 2 h; how it was run: as §1
[23] = Biodistribution in tumor of rat 9L cells implanted Fischer rat at 15 to 30 uCi, iv after 15 mins by gamma-counter; format: ADME, organism-based, Neoplasm; details: in vivo, 0.25 h; how it was run: as §1
[24] = Biodistribution in tumor of rat 9L cells implanted Fischer rat at 15 to 30 uCi, iv after 30 mins by gamma-counter; format: ADME, organism-based, Neoplasm; details: in vivo, 0.5 h; how it was run: as §1
[25] = Biodistribution in tumor of rat 9L cells implanted Fischer rat at 15 to 30 uCi, iv after 60 mins by gamma-counter; format: ADME, organism-based, Neoplasm; details: in vivo, 1 h; how it was run: as §1
[26] = Biodistribution in tumor of rat 9L cells implanted Fischer rat at 15 to 30 uCi, iv after 120 mins by gamma-counter; format: ADME, organism-based, Neoplasm; details: in vivo, 2 h; how it was run: as §1
Bone = test: Biodistribution in bone of rat 9L cells implanted Fischer rat at 15 to 30 uCi, iv after 15 mins by gamma-counter; format: ADME, organism-based, Bone element; details: in vivo, 0.25 h; how it was run: as §1

`N[C@]1(C(=O)O)C[C@H]([18F])C1` gave a Drug uptake (Liver [1]) of 0.41 % ID/g, a Drug uptake (Liver [2]) of 0.4 % ID/g and a Drug uptake (Pancreas [3]) of 2.37 % ID/g. It also gave a Drug uptake (Pancreas [4]) of 3.36 % ID/g, a Drug uptake (Pancreas [5]) of 2.83 % ID/g and a Drug uptake (Pancreas [6]) of 2.78 % ID/g. The Drug uptake (Spleen [7]) was 0.68 % ID/g, the Drug uptake (Spleen [8]) was 0.61 % ID/g and the Drug uptake (Spleen [9]) was 0.52 % ID/g. For the same compound, the Drug uptake (Spleen [10]) was 0.4 % ID/g, the Drug uptake (Kidney [11]) was 0.76 % ID/g and the Drug uptake (Kidney [12]) was 0.8 % ID/g. The Drug uptake (Kidney [13]) was 0.7 % ID/g, the Drug uptake (Kidney [14]) was 0.56 % ID/g and the Drug uptake (Muscle tissue [15]) was 0.35 % ID/g. For the same compound, the Drug uptake (Muscle tissue [16]) was 0.43 % ID/g, the Drug uptake (Muscle tissue [17]) was 0.42 % ID/g and the Drug uptake (Muscle tissue [18]) was 0.39 % ID/g. It also gave a Drug uptake (Brain [19]) of 0.2 % ID/g, a Drug uptake (Brain [20]) of 0.18 % ID/g and a Drug uptake (Brain [21]) of 0.2 % ID/g. It also gave a Drug uptake (Brain [22]) of 0.25 % ID/g, a Drug uptake [23] of 1.4 % ID/g and a Drug uptake [24] of 2.1 % ID/g. The Drug uptake [25] was 1.48 % ID/g, the Drug uptake [26] was 1.93 % ID/g and the Drug uptake (Bone) was 0.25 % ID/g.
